Test results taken from ChEMBL document CHEMBL2034830, “Pyrazole[3,4-e][1,4]thiazepin-7-one derivatives as a novel class of Farnesoid X Receptor (FXR) agonists” (Bioorg Med Chem, 2012).
Activity calls are given as the source filed them. No cut-off for these calls is given here.

Assays:
Bile acid receptor = biological target: T1, Bile acid receptor (Homo sapiens, UniProt Q96RI1); test: Agonist activity at human GST-tagged FXR ligand binding domain assessed as recruitment of Src-1 peptide […] by AlphaScreen assay
T1 sequence (Q96RI1 whole entry): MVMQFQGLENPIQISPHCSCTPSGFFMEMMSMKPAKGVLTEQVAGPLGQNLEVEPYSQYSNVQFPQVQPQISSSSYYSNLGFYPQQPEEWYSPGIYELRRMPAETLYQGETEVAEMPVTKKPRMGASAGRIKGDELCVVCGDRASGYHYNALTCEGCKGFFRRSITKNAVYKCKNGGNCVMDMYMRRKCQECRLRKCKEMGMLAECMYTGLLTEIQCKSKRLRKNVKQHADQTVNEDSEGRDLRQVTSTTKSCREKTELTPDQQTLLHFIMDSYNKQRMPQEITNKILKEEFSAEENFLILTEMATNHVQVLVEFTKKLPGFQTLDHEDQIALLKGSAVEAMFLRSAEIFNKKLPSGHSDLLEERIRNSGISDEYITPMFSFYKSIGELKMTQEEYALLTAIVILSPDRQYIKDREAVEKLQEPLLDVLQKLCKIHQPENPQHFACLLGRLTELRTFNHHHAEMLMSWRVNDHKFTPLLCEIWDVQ

[1] = biological target: T2, Bile acid receptor (Homo sapiens) (UniProt Q96RI1); test: Agonist activity at human GST-tagged FXR ligand binding domain assessed as recruitment of Src-1 peptide […] by AlphaScreen assay relative to 10 uM of CDCA
T2 sequence (whole entry): T1 sequence (Q96RI1 whole entry)

[2] = biological target: T2, Bile acid receptor (Homo sapiens); test: Induction of FXR-mediated upregulation of Ostbeta gene in human HepG2 cells after 18 hrs by qRT-PCR analysis relative to obeticholic acid; assay type: cell-based
Outline: (§1)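 HepG2 cells were stimulated for 18 h with increasing compound concentrations. Total RNA was random reverse-transcribed, and 10 ng template was run in SYBR Green real-time PCR with 0.3 μM of each primer. Cycling was 95 °C 3 min, then 45 cycles of 95 °C 10 s and 60 °C 30 s, in triplicate. Expression is given as ΔCT against an endogenous control, and relative expression as ΔΔCT.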

[3] = biological target: T2, Bile acid receptor (Homo sapiens); test: Induction of FXR-mediated down-regulation of Cyp7alpha1 gene in human HepG2 cells after 18 hrs by qRT-PCR analysis; assay type: cell-based; outline: as §1
[4] = biological target: T2, Bile acid receptor (Homo sapiens); test: Induction of FXR-mediated upregulation of Bsep gene in human HepG2 cells after 18 hrs by qRT-PCR analysis; assay type: cell-based; outline: as §1

Row | Compound | EC50 (Bile acid receptor; read-out: EC50) | Efficacy [1] | further results
1 | COc1ccc(C2SC(C)C(=O)Nc3c2c(C)nn3-c2ccccc2C)c(OC)c1 (configuration not stated) | 10500 nM | 63% | –
2 | Cc1nn(-c2ccccc2F)c2c1C(c1ccc(Oc3ccccc3)cc1)SC(C)C(=O)N2 (mixture of isomers) | 3900 nM | 72% | –
3 | Cc1nn(-c2ccccc2Cl)c2c1C(c1ccc(Oc3ccccc3)cc1)SC(C)C(=O)N2 (mixture of isomers) | 2700 nM | 57% | –
4 | CCOc1cccc(-c2ccc([C@H]3S[C@@H](C)C(=O)Nc4c3c(C)nn4-c3ccccc3C)cc2)c1 (racemic) | 3500 nM | 13% | –
5 | COC(=O)c1cccc(-c2ccc([C@H]3S[C@@H](C)C(=O)Nc4c3c(C)nn4-c3ccccc3C)cc2)c1 (racemic) | – | – | EC50 (Bile acid receptor): Not Active
6 | COC(=O)c1ccc(-c2ccc([C@H]3S[C@@H](C)C(=O)Nc4c3c(C)nn4-c3ccccc3C)cc2)cc1 (racemic) | – | – | EC50 (Bile acid receptor): Not Active
7 | Cc1ccccc1-n1nc(C)c2c1NC(=O)[C@H](C)S[C@@H]2c1ccc(-c2ccco2)cc1 (racemic) | 3600 nM | 32% | –
8 | Cc1ccccc1-n1nc(C)c2c1NC(=O)[C@H](C)S[C@@H]2c1ccc(-c2ccoc2)cc1 (racemic) | 3500 nM | 40% | –
9 | Cc1ccccc1-n1nc(C)c2c1NC(=O)[C@H](C)S[C@@H]2c1ccc(-c2cccc(C(=O)O)c2)cc1 (racemic) | – | – | EC50 (Bile acid receptor): Not Active
10 | Cc1ccccc1-n1nc(C)c2c1NC(=O)[C@H](C)S[C@@H]2c1ccc(-c2ccc(C(=O)O)cc2)cc1 (racemic) | – | – | EC50 (Bile acid receptor): Not Active
11 | Cc1ccccc1-n1nc(C)c2c1NC(=O)[C@H](C)S[C@@H]2c1ccc(/C=C/c2ccccc2)cc1 (racemic) | – | – | EC50 (Bile acid receptor): Not Active
12 | Cc1ccccc1-n1nc(C)c2c1NC(=O)[C@H](C)S[C@@H]2c1ccc(-c2cccs2)cc1 (racemic) | 2600 nM | 85% | –
13 | COc1ccc(Oc2ccc([C@H]3S[C@@H](C)C(=O)Nc4c3c(C)nn4-c3ccccc3C)cc2)cc1 (racemic) | 2200 nM | 70% | –
14 | Cc1ccccc1-n1nc(C)c2c1NC(=O)[C@H](C)S[C@@H]2c1ccc(Oc2ccccc2C(=O)O)cc1 (racemic) | – | – | EC50 (Bile acid receptor): Not Active
15 | Cc1ccccc1-n1nc(C)c2c1NC(=O)[C@H](C)S[C@@H]2c1ccc(Oc2cccc(C(=O)O)c2)cc1 (racemic) | – | – | EC50 (Bile acid receptor): Not Active
16 | Cc1ccccc1-n1nc(C)c2c1NC(=O)[C@H](C)S[C@@H]2c1ccc(Oc2ccc(C(=O)O)cc2)cc1 (racemic) | – | – | EC50 (Bile acid receptor): Not Active
17 | Cc1ccccc1-n1nc(C)c2c1NC(=O)[C@H](C)S[C@@H]2c1ccc(OCc2ccccc2)cc1 (racemic) | – | – | EC50 (Bile acid receptor): Not Active
18 | Cc1cccc(-n2nc(C)c3c2NC(=O)[C@H](C)S[C@@H]3c2ccc(Oc3ccccc3)cc2)c1 (racemic) | 2400 nM | 22% | –
19 | Cc1ccc(-n2nc(C)c3c2NC(=O)[C@H](C)S[C@@H]3c2ccc(Oc3ccccc3)cc2)cc1 (racemic) | 3400 nM | 11% | –
20 | Cc1nn(-c2ccccc2C(C)C)c2c1[C@@H](c1ccc(Oc3ccccc3)cc1)S[C@@H](C)C(=O)N2 (racemic) | 1900 nM | 174% | –
21 | Cc1nn(-c2ccccc2C(F)(F)F)c2c1C(c1ccc(Oc3ccccc3)cc1)SC(C)C(=O)N2 (racemic) | 2000 nM | 50% | –
22 | COc1ccccc1-n1nc(C)c2c1NC(=O)[C@H](C)S[C@@H]2c1ccc(Oc2ccccc2)cc1 (racemic) | 3300 nM | 37% | –

Further lines, with some results ahead:

Row | EC50 (Bile acid receptor; read-out: EC50) | Efficacy [1] | Compound | further results
23 | 1800 nM | 84% | Cc1nn(-c2ccccc2Br)c2c1C(c1ccc(Oc3ccccc3)cc1)SC(C)C(=O)N2 (mixture of isomers) | –
24 | 990 nM | 24% | Cc1ccccc1-n1nc(C)c2c1NC(=O)[C@H](C)S[C@@H]2c1ccc(-c2ccccc2)cc1 (racemic) | –
25 | 1100 nM | 50% | COc1ccccc1-c1ccc([C@H]2S[C@@H](C)C(=O)Nc3c2c(C)nn3-c2ccccc2C)cc1 (racemic) | –
26 | 1800 nM | 41% | COc1cccc(-c2ccc([C@H]3S[C@@H](C)C(=O)Nc4c3c(C)nn4-c3ccccc3C)cc2)c1 (racemic) | –
27 | 1200 nM | 38% | COc1ccc(-c2ccc([C@H]3S[C@@H](C)C(=O)Nc4c3c(C)nn4-c3ccccc3C)cc2)cc1 (racemic) | –
28 | 1400 nM | 68% | Cc1ccccc1-n1nc(C)c2c1NC(=O)[C@H](C)S[C@@H]2c1ccc(-c2ccsc2)cc1 (racemic) | –
29 | 1500 nM | 17% | Cc1ccccc1-n1nc(C)c2c1NC(=O)[C@H](C)S[C@@H]2c1ccc(-c2cc3ccccc3o2)cc1 (racemic) | –
30 | 1300 nM | 118% | Cc1ccccc1-n1nc(C)c2c1NC(=O)[C@H](C)S[C@@H]2c1ccc(Oc2ccccc2)cc1 (racemic) | –
31 | 1700 nM | 240% | COc1ccccc1Oc1ccc([C@H]2S[C@@H](C)C(=O)Nc3c2c(C)nn3-c2ccccc2C)cc1 (racemic) | Activity [2]: Active; Activity [3]: Dose-dependent effect; Activity [4]: inactive
32 | 1700 nM | 120% | COc1cccc(Oc2ccc([C@H]3S[C@@H](C)C(=O)Nc4c3c(C)nn4-c3ccccc3C)cc2)c1 (racemic) | –
33 | 1900 nM | 130% | COc1cc([C@H]2S[C@@H](C)C(=O)Nc3c2c(C)nn3-c2ccccc2C)ccc1Oc1ccccc1 (racemic) | –
34 | 1100 nM | 190% | CCc1ccccc1-n1nc(C)c2c1NC(=O)[C@H](C)S[C@@H]2c1ccc(Oc2ccccc2)cc1 (racemic) | Activity [2]: Active; Activity [3]: Dose-dependent effect; Activity [4]: Dose-dependent effect
35 | 1100 nM | 240% | CCCc1ccccc1-n1nc(C)c2c1NC(=O)[C@H](C)S[C@@H]2c1ccc(Oc2ccccc2)cc1 (racemic) | Activity [2]: Active; Activity [3]: Dose-dependent effect; Activity [4]: inactive
36 | 1300 nM | 130% | Cc1nn(-c2ccccc2I)c2c1C(c1ccc(Oc3ccccc3)cc1)SC(C)C(=O)N2 (racemic) | –
